Laboratory results: ChEMBL document CHEMBL4825662 (J Med Chem, 2021)
≈ marks a conversion by molar mass, not a printed value. One block for each molecule: values may come before it.

What was measured:
[1] = Cmax in Sprague-Dawley rat at 5 mg/kg, po administered via gavage measured after 0.02 to 24 hrs by tandem liquid chromatography/mass spectrometry; type: ADME, organism-based; parameters: route oral, dose 5 mg/kg, time upper 24 hrs, time lower 0.02 hrs; conditions: in vivo
Summary of the method: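 Male Sprague–Dawley rats weighing 200–250 g, 3 per route, were used. The i.v. bolus was 1 mg/kg at 1 mg/mL in 40:60 dimethylacetamide/saline. Oral gavage doses were 5 or 10 mg/kg at 5 mg/mL in 1% methyl cellulose with 0.1% Tween 80. Heparinized blood was taken at 0.02–24 h (ten time points). Plasma was analyzed by LC-MS/MS after acetonitrile precipitation.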

[2] = Half life in Sprague-Dawley rat at 10 mg/kg, po measured after 0.25 to 24 hrs by UHPLC-TOF method; type: ADME, organism-based; conditions: in vivo, time 0.25-24 hrs
[3] = Clearance in Sprague-Dawley rat at 1 mg/kg, iv administered […] measured after 0.02 to 24 hrs by tandem liquid chromatography/mass spectrometry; type: ADME, organism-based; conditions: in vivo, time 0.02-24 hrs
[4] = test system: Human orthopneumovirus; assay: Antiviral activity against Respiratory syncytial virus A2 infected in human Huh7 cells by Plaque reduction assay; type: functional, organism-based; conditions: A2, Huh-7
Summary of the method: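 Huh-7 cells were infected with RSV strain A2 in the presence of compound. Values are the average of at least two testing occasions.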

[5] = Thermodynamic solubility in PBS at 1 to 100 uM at pH 7.4 by HPLC-UV method; type: physicochemical; conditions: dose 1-100 µM, read-out: Therm_solubility
[6] = Tmax in CD1 mouse at 5 mg/kg, po measured after 0.083 to 24 hrs by UHPLC-TOF method; type: ADME, organism-based; conditions: in vivo, time 0.083-24 hrs
Summary of the method: (§1)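 Male CD-1 mice, acclimatized and individually housed, dosed IV and PO as amorphous-solid suspension. Terminal cardiac-puncture blood into heparinized tubes on wet ice, centrifuged at 4 °C within 15 min; plasma snap-frozen at −20 °C. IV arm sampled 2 min–24 h, oral arm 5 min–24 h. Plasma analysed by UHPLC-quadrupole-TOF MS.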

[7] = Cytotoxicity against human HepG2 cells by MTT assay; type: cell-based
Summary of the method: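 Viability was assessed by MTT after culture with compound at 0.01 nM to 100 μM, run in parallel with plaque reduction assays. Values are the average of at least two testing occasions.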

[8] = Intrinsic clearance in human liver microsomes preincubated followed by NADPH addition and measured up to 45 mins by LC-MS/MS analysis; type: ADME, Microsome
[9] = Intrinsic clearance in Sprague-Dawley rat liver microsomes preincubated followed by NADPH addition and measured up to 45 mins by LC-MS/MS analysis; type: ADME, Microsome
[10] = Apparent permeability across basolateral side to apical side in MDCK-MDR1 cells at 10 uM measured at 60 mins by LC-MS/MS analysis; type: ADME, cell-based, Canis lupus familiaris; conditions: dog
[11] = Tmax in Sprague-Dawley rat at 10 mg/kg, po measured after 0.02 to 24 hrs by UHPLC-TOF method; type: ADME, organism-based; conditions: Sprague-Dawley, in vivo, time 0.02-24 hrs, read-out: Tmax
[12] = Half life in CD1 mouse at 1 mg/kg, iv measured after 0.03 to 24 hrs by UHPLC-TOF method; type: ADME, organism-based; conditions: in vivo, time 0.03-24 hrs
[13] = Cmax in Sprague-Dawley rat at 10 mg/kg, po measured after 0.02 to 24 hrs by UHPLC-TOF method; type: ADME, organism-based; parameters: route oral, dose 10 mg/kg, time 0.02-24 hrs; conditions: in vivo
[14] = Oral bioavailability in Sprague-Dawley rat at 10 mg/kg administered via gavage measured after 0.02 to 24 hrs by tandem liquid chromatography/mass spectrometry; type: ADME, organism-based; conditions: in vivo, time 0.02-24 hrs
Summary of the method: (§2)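 Male Sprague–Dawley rats (200–250 g), 3 per route. IV bolus at 1 mg/kg, 1 mg/mL in 40:60 dimethylacetamide/saline; oral gavage at 5 or 10 mg/kg, 5 mg/mL in 1% methyl cellulose, 0.1% Tween 80 in water. Serial blood at 0.02–24 h (ten points) into heparin, spun at 4 °C, plasma frozen; acetonitrile protein precipitation, ESI LC-MS/MS with matrix curve and internal standards.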

[15] = Cmax in CD1 mouse at 5 mg/kg, po measured after 0.03 to 24 hrs by UHPLC-TOF method; type: ADME, organism-based; parameters: route oral, time upper 24 hrs, time lower 0.03 hrs, dose 5 mg/kg; conditions: in vivo
[16] = Efflux ratio of apparent permeability in MDCK-MDR1 cells at 10 uM measured at 60 mins by LC-MS/MS analysis; type: ADME, cell-based, Canis lupus familiaris; conditions: dog, MDCK-MDR1
[17] = Apparent permeability across apical to basolateral side in MDCK-MDR1 cells at 10 uM measured at 60 mins by LC-MS/MS analysis; type: ADME, cell-based, Canis lupus familiaris; conditions: dog, MDCK-MDR1
[18] = Volume of distribution at steady state in CD1 mouse at 1 mg/kg, iv measured after 0.083 to 24 hrs by UHPLC-TOF method; type: ADME, organism-based; conditions: in vivo, time 0.083-24 hrs, read-out: Vdss; summary of the method: as §1
[19] = Oral bioavailability in CD1 mouse at 5 mg/kg measured after 0.03 to 24 hrs by UHPLC-TOF method; type: ADME, organism-based; conditions: in vivo, time 0.03-24 hrs; summary of the method: as §1
[20] = Volume of distribution at steady state in Sprague-Dawley rat at 1 mg/kg, iv administered […] measured after 0.02 to 24 hrs by tandem liquid chromatography/mass spectrometry; type: ADME, organism-based; conditions: in vivo, time 0.02-24 hrs, read-out: Vdss; summary of the method: as §2
[21] = Intrinsic clearance in Beagle dog liver microsomes preincubated followed by NADPH addition and measured up to 45 mins by LC-MS/MS analysis; type: ADME, Canis lupus familiaris, Microsome
[22] = Clearance in CD1 mouse at 1 mg/kg, iv measured after 0.083 to 24 hrs by UHPLC-TOF method; type: ADME, organism-based; conditions: in vivo, time 0.083-24 hrs
[23] = Oral bioavailability in Beagle dog at 3 mg/kg measured after 0.03 to 24 hrs by UHPLC-TOF method; type: ADME, organism-based, Canis lupus familiaris; conditions: in vivo, 3 mg/kg, time 0.03-24 hrs
Summary of the method: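 Dogs examined by a veterinary surgeon before each session, fed 2 h post-dose, water ad libitum, dosed as amorphous-solid suspension. Serial blood into heparinized tubes, centrifuged at 4 °C for 10 min at 3000g; plasma snap-frozen at −20 °C. IV sampling 2 min–24 h, oral 15 min–24 h. Plasma analysed by UHPLC-quadrupole-TOF MS.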

[24] = Protein binding in human plasma assessed as unbound fraction at 5 uM by LC-MS/MS analysis based equilibrium dialysis method; type: ADME, cell-free
[25] = Half life in Beagle dog at 3 mg/kg, po measured after 0.03 to 24 hrs by UHPLC-TOF method; type: ADME, organism-based, Canis lupus familiaris; conditions: in vivo, time 0.03-24 hrs
[26] = Cmax in CD1 mouse at 10 mg/kg, po measured after 0.083 to 24 hrs by UHPLC-TOF method; type: ADME, organism-based; parameters: route oral, time 0.083-24 hrs, dose 10 mg/kg; conditions: in vivo
[27] = Intrinsic clearance in rat hepatocytes at 3 uM assessed per million cells measured up to 60 mins by LC-MS/MS analysis; type: ADME, cell-based, Hepatocyte; conditions: read-out: CLH
[28] = Intrinsic clearance in human hepatocytes at 3 uM assessed per million cells measured up to 60 mins by LC-MS/MS analysis; type: ADME, cell-based, Hepatocyte; conditions: read-out: CLH
[29] = Clearance in Beagle dog at 0.3 mg/kg, iv measured after 0.03 to 24 hrs by UHPLC-TOF method; type: ADME, organism-based, Canis lupus familiaris; conditions: in vivo, time 0.03-24 hrs
[30] = Half life in CD1 mouse at 10 mg/kg, po measured after 0.083 to 24 hrs by UHPLC-TOF method; type: ADME, organism-based; conditions: in vivo, time 0.083-24 hrs
[31] = Half life in Beagle dog hepatocytes at 3 uM assessed per million cells measured up to 60 mins by LC-MS/MS analysis; type: ADME, cell-based, Canis lupus familiaris, Hepatocyte
[32] = Half life in human liver microsomes preincubated followed by NADPH addition and measured up to 45 mins by LC-MS/MS analysis; type: ADME, Microsome
[33] = Half life in rat hepatocytes at 3 uM measured up to 60 mins by LC-MS/MS analysis; type: ADME, cell-based, Hepatocyte
[34] = Half life in Beagle dog liver microsomes preincubated followed by NADPH addition and measured up to 45 mins by LC-MS/MS analysis
[35] = Half life in human hepatocytes at 3 uM measured up to 60 mins by LC-MS/MS analysis; type: ADME, cell-based, Hepatocyte
[36] = Half life in Beagle dog at 0.3 mg/kg, iv measured after 0.03 to 24 hrs by UHPLC-TOF method; type: ADME, organism-based, Canis lupus familiaris; conditions: in vivo, time 0.03-24 hrs
Summary of the method: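 Dogs dosed IV as a suspension of amorphous solid. Serial blood at 2, 5, 15 min and 1, 2, 4, 8, 12, 24 h into heparinized tubes, centrifuged at 4 °C for 10 min at 3000g. Plasma snap-frozen and stored at −20 °C, then analysed by UHPLC-TOF.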

[37] = Intrinsic clearance in Beagle dog hepatocytes at 3 uM assessed per million cells measured up to 60 mins by LC-MS/MS analysis; type: ADME, cell-based, Canis lupus familiaris, Hepatocyte; conditions: read-out: CLH
[38] = Tmax in CD1 mouse at 10 mg/kg, po measured after 0.083 to 24 hrs by UHPLC-TOF method; type: ADME, organism-based; conditions: in vivo, time 0.083-24 hrs; summary of the method: as §1
[39] = Cmax in Beagle dog at 3 mg/kg, po measured after 0.03 to 24 hrs by UHPLC-TOF method; type: ADME, organism-based, Canis lupus familiaris; parameters: route oral, dose 3 mg/kg, time 0.03-24 hrs; conditions: in vivo
[40] = Protein binding in rat plasma assessed as unbound fraction at 5 uM by LC-MS/MS analysis based equilibrium dialysis method; type: ADME, cell-free
[41] = Protein binding in dog plasma assessed as unbound fraction at 5 uM by LC-MS/MS analysis based equilibrium dialysis method; type: ADME, cell-free, Canis lupus familiaris
[42] = Oral bioavailability in CD1 mouse at 10 mg/kg measured after 0.03 to 24 hrs by UHPLC-TOF method; type: ADME, organism-based; conditions: in vivo, time 0.03-24 hrs; summary of the method: as §1
[43] = Tmax in Beagle dog at 3 mg/kg, […] by UHPLC-TOF method; type: ADME, organism-based, Canis lupus familiaris; conditions: in vivo, po

Cmax [1]: 0.0443 µg/mL
half-life [2]: 0.8 h
clearance [3]: 12.5 L/h/kg
EC50 [4]: 2.3 nM
solubility thermodynamic [5]: 1180 µM (≈ 526 µg/mL)
Tmax [6]: 2 h
intrinsic clearance (CLint) [8]: 2.9 µL/min
Microsomal intrinsic clearance [9]: 0.7 µL/min
Papp B→A at 1 h, 10 µM [10]: 27 nm/s
Tmax [11]: 2.1 h
half-life [12]: 2.4 h
Cmax [13]: 0.0443 µg/mL
bioavailability [14]: 13.8%
Cmax [15]: 0.11 µg/mL
efflux ratio at 1 h, 10 µM [16]: 7.5
Papp A→B at 1 h, 10 µM [17]: 4 nm/s
Vd [18]: 11.3 L/kg
bioavailability [19]: 12.9%
Vd [20]: 11 L/kg
intrinsic clearance [21]: 2 µL/min
clearance [22]: 4.56 L/h/kg
Structure (SMILES): NCc1ccc2c(c1)nc(CN1C(=O)C3(CC3)c3cccc(F)c31)n2CCCC(F)(F)F
CC50 [7]: > 25000 nM

F [23]: 163%
fraction unbound at 5 µM [24]: 0.548
EC50 [4]: 2.4 nM
solubility thermodynamic [5]: 1270 µM (≈ 534 µg/mL)
half-life [25]: 3.1 h
intrinsic clearance (CLint) [8]: 66.4 µL/min
Microsomal intrinsic clearance [9]: 5.2 µL/min
Cmax [26]: 0.45 µg/mL
hepatocyte CLint at 3 µM [27]: 21.2 µL/min/1e6 cells
Papp B→A at 1 h, 10 µM [10]: 406 nm/s
hepatocyte CLint at 3 µM [28]: 7.1 µL/min/1e6 cells
clearance [29]: 1.15 L/h/kg
half-life [30]: 1.4 h
half-life at 3 µM [31]: > 16.7 h
half-life [32]: 0.348 h
half-life [12]: 1.7 h
half-life at 3 µM [33]: 1.02 h
half-life [34]: 55.8 h
efflux ratio at 1 h, 10 µM [16]: 94
half-life at 3 µM [35]: 3.28 h
half-life [36]: 5.2 h
hepatocyte CLint at 3 µM [37]: 0.8 µL/min/1e6 cells
Papp A→B at 1 h, 10 µM [17]: 4 nm/s
Tmax [38]: 1.7 h
Cmax [39]: 0.505 µg/mL
fraction unbound at 5 µM [40]: 0.399
fraction unbound at 5 µM [41]: 0.497
bioavailability [42]: 39.4%
Vd [18]: 5.5 L/kg
intrinsic clearance [21]: 0.4 µL/min
clearance [22]: 3.48 L/h/kg
Tmax [43]: 0.5 h
Structure (SMILES): NCc1ccc2c(c1)nc(CN1C(=O)C3(CC3)c3ccc(F)cc31)n2C1CCOCC1
CC50 [7]: > 25000 nM
